# TRPC4 act: activators of mouse TRPC4 channel, primary screen, Fluo4 calcium, HEK293 TRPC4beta/mu-opioid cells; Short transient receptor potential channel 4 (Mus musculus), Q9QUQ5; Fluo4 calcium fluorescence; stronger effect = higher value; B-score at 10 µM; hit rate 0.49% among 310,000;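 active means B-score above 5 SD of library B-scores, and initial fluorescence ratio not above library mean plus 5 SD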;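 further: positive B-score marks a calcium rise read as TRPC4 activation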
# Target sequence (Q9QUQ5 whole entry, looked up): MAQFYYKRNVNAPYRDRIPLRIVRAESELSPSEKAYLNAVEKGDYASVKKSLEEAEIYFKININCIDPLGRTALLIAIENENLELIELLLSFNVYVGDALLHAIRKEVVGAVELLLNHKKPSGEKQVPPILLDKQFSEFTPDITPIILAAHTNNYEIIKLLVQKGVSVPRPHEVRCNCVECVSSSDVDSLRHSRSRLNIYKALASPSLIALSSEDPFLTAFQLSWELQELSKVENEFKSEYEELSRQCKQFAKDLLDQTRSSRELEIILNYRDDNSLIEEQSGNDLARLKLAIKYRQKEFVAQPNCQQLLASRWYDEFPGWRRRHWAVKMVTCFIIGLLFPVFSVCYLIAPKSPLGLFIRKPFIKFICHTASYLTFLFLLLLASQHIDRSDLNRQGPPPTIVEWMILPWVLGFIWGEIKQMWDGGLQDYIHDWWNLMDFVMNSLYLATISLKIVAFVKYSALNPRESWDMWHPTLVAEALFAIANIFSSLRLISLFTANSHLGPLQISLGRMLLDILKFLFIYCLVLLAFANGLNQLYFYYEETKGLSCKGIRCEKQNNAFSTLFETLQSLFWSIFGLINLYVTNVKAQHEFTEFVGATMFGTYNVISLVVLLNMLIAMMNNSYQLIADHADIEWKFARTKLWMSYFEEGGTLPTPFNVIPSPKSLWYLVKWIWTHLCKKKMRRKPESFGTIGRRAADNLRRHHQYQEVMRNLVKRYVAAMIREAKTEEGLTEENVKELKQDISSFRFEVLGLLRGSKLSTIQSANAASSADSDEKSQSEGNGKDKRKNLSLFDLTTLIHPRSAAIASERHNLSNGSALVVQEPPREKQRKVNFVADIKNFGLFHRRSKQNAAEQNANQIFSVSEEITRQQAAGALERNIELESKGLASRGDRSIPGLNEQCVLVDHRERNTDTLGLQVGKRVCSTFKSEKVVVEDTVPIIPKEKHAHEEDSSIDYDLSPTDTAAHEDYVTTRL
#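 Technique: kinetic Fluo4 calcium fluorescence; Test system: TRPC4beta and mu-opioid receptor HEK293 stable cells; Measure: B-scored integrated calcium fluorescence ratio; Benchmarks: low control buffer alone, high control maximal DAMGO; Schedule: 45 min room-temperature Fluo4 loading, 110 s read.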
# TRPC6 act: mouse TRPC6 channel activators, primary screen, cell-based, HEK293, membrane potential dye; Short transient receptor potential channel 6 (Mus musculus), Q61143; HEK293-TRPC6 membrane potential dye fluorescence; stronger effect = higher value; B-score at 10 µM; hit rate 0.13% among 310,000;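 active means B-score of the integrated fluorescence ratio above library mean plus 3 SD, and starting fluorescence ratio within library mean plus 5 SD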;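 further: higher score means more depolarization so channel activation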
# TRPC4 potent: positive allosteric modulators of TRPC4, primary screen, cell-based, mouse TRPC4beta, HEK293 mu-opioid, Fluo-4 calcium; Short transient receptor potential channel 4 (Mus musculus), Q9QUQ5; DAMGO EC20, Fluo-4 Ca2+ flux; stronger effect = higher value; B-score at 10 µM; hit rate 0.42% among 310,000;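 active means B-score of calcium response area above 5 SD of library B-scores, with initial fluorescence ratio within 5 SD of library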;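 further: B-score of integrated fluorescence ratio over time as area under calcium response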
# TRPC4 block: inhibitors of mouse TRPC4 channel, primary screen, Fluo4 calcium, HEK293 TRPC4beta/mu-opioid cells | hit rate 0.39% among 300,000 | DAMGO-evoked Fluo4 calcium flux; stronger effect = lower value | AID 2247, 2010 | Short transient receptor potential channel 4 (Mus musculus), Q9QUQ5 | B-score at 10 µM;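 active means B-score over 3 SD under the library average, no early fluorescence shift, positive overall ratio signal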
#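 Signal: kinetic Fluo4 fluorescence imaging of calcium influx. Material: stable TRPC4beta/mu-opioid receptor HEK293 cells. Probe or stimulus: DAMGO in two steps, submaximal then maximal.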
# TRPC6 inhibitor: mouse TRPC6 channel inhibitors, primary screen, cell-based, HEK293, membrane potential dye | ACh-evoked depolarization; stronger effect = lower value | B-score at 10 µM | hit rate 1.1% among 310,000 | AID 2553, 2010;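 active means B-score under library mean minus 3 SD, initial fluorescence not abnormally high, positive integrated signal ratio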;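 further: B-score derived from integrated fluorescence ratio over the kinetic read; more negative B-score means stronger inhibition of depolarization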
# TRPC4 spec 2: second check of whether TRPC6 inhibitors also affect mouse TRPC4 | shares compounds with TRPC6 inhibitor | hit rate 42% among 920 | HEK293 TRPC4/MOR, membrane potential dye fluorescence; channel activated by saturating DAMGO dose | inhibition, % at 10 µM;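 active means compounds whose fluorescence signal differed from control wells by over 3 SD, either direction, in both duplicate plates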
# TRPC4 spec: mouse TRPC4 modulation by TRPC6 hits, confirmation, selectivity assay for TRPC6 inhibitor project, cell-based, HEK293 TRPC4/mu-opioid, membrane potential dye; shares compounds with TRPC6 inhibitor; membrane potential fluorescence; activity change, negative = inhibition, % at 10 µM; hit rate 61% among 920; AID 2777, 2010;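 active means rise or fall in signal beyond 3 SD of buffer-only wells in both replicate plates, either sign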;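 further: integrated kinetic ratio of fluorescence range over baseline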
# HEK293 MPD ctr 2-1: nonspecific membrane potential effects, parental HEK293, confirmation, counter-screen for TRPC6 inhibitor project, cell-based, second counter screen. hit rate 31% among 920. signal change vs control, % at 10 µM. parental HEK293 membrane potential dye fluorescence; maximal acetylcholine challenge after compound addition. shares compounds with TRPC6 inhibitor;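 active means membrane potential signal moving either way by over 3 SD of the maximum-effect control, in both duplicate plates, meaning non-specific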
# HEK293 MPD ctr-1: membrane potential modulation in parental HEK293, confirmation, counter-screen for TRPC6 inhibitor project, cell-based. shares compounds with TRPC6 inhibitor. parental HEK293 membrane potential dye fluorescence. membrane potential signal change, % at 10 µM. hit rate 60% among 920. AID 2780, 2010;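 active means membrane potential signal shifting up or down by more than 3 SD of buffer-only wells, on both duplicate plates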
# HEK293 MPD ctr-2: parental HEK293 membrane potential modulation, confirmation, counter-screen for TRPC6 modulator project, cell-based | hit rate 51% among 2,400 | membrane potential dye fluorescence | AID 488924, 2010 | shares compounds with TRPC6 inhibitor | membrane potential signal change, % at 10 µM;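 active means membrane potential signal moves up or down beyond 5 SD from buffer-only wells, on both duplicate plates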
# HEK293 MPD ctr 2-2: second check of TRPC6 modulator effects in parental HEK293 cells. shares compounds with TRPC6 inhibitor. membrane potential dye fluorescence; after compound, maximal acetylcholine stimulation. inhibition, % at 10 µM. hit rate 14% among 2,400. AID 488926;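 active means membrane potential signal drops by more than 5 SD from the mean control signal, in both duplicate plates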;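 further: plate controls were acetylcholine ECmax control wells for no effect and buffer only wells for full effect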
# TRPC4/MOR mod: TRPC4 modulation by TRPC6 hit compounds, confirmation, selectivity assay for TRPC6 modulator project, cell-based, HEK293 TRPC4/mu-opioid, membrane potential dye, mouse | shares compounds with TRPC6 inhibitor | membrane potential fluorescence | percent change from control (negative = decrease, positive = increase), % at 10 µM | hit rate 69% among 2,400;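 active means membrane potential signal moved up or down beyond 5 SD of buffer control wells, in both duplicate plates, actives on both sides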;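 further: plate controls were assay buffer wells for no effect and DAMGO maximal-effect wells for full effect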
# TRPC4 ctr inh 2: second selectivity test of TRPC6 modulators against mouse TRPC4 | shares compounds with TRPC6 inhibitor | HEK293 TRPC4/mu-opioid, membrane potential dye fluorescence; stimulated with maximal-effect DAMGO | inhibition, % at 10 µM | hit rate 55% among 2,400;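 active means drop in membrane potential signal beyond 5 SD of the control wells in both duplicate plates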;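 further: TRPC4 counter screen for TRPC6 hits run under conditions tuned for TRPC6 not TRPC4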
# TRPC6 block conf: mouse TRPC6 channel inhibitors, confirmation, HEK293 cells, membrane potential dye, duplicate; inhibition, % at 10 µM; AID 488960, 2010; hit rate 43% among 3,300; shares compounds with TRPC6 inhibitor; ACh-evoked depolarization;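 active means fluorescence ratio falls more than 5 SD below the full-stimulation control mean, in both duplicate runs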;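 further: integrated fluorescence ratio of peak minus minimum over baseline after agonist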
# TRPC6 act confirm: mouse TRPC6 channel activators, confirmation, HEK293 cells, membrane potential dye, duplicate | shares compounds with TRPC6 inhibitor | HEK293-TRPC6 membrane potential dye fluorescence, FDSS | activation, % at 10 µM | hit rate 11% among 2,800;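 active means ratio signal rise beyond 5 SD above unstimulated control wells' mean, seen in both duplicate runs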;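 further: plate controls were buffer EC0 wells for no effect and acetylcholine ECmax response for full effect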
# Numbers without * were called inactive; i = inactive; nt = no result given. This is a sample that favours compounds with a hit; in the whole collection about 2.3% have one here.
SMILES,TRPC4 act,TRPC6 act,TRPC4 potent,TRPC4 block,TRPC6 inhibitor,TRPC4 spec 2,TRPC4 spec,HEK293 MPD ctr 2-1,HEK293 MPD ctr-1,HEK293 MPD ctr-2,HEK293 MPD ctr 2-2,TRPC4/MOR mod,TRPC4 ctr inh 2,TRPC6 block conf,TRPC6 act confirm
O=C(NC1CCN(Cc2ccccc2)CC1)c1cccc(S(=O)(=O)Nc2ccc(Br)cc2)c1,i,i,i,i,i,nt,nt,nt,nt,nt,nt,nt,nt,nt,nt
Cc1cc(C(=O)N/N=C/C(Cl)=C/c2ccccc2)c(C)o1,i,i,i,i,i,nt,nt,nt,nt,nt,nt,nt,nt,nt,nt
CCOC(=O)c1c(-c2ccc(C)cc2)csc1NC(=O)C1CC=CCC1C(=O)O (stereo unspecified),i,i,i,i,i,nt,nt,nt,nt,nt,nt,nt,nt,nt,nt
Nc1nc(N2CCN(C/C=C/c3ccccc3)CC2)nc2ccccc12,i,i,i,i,-6.7*,18%*,-21%*,i,i,nt,nt,nt,nt,88%*,i
CN1CCN(c2nc(-c3cccc([N+](=O)[O-])c3)nc3ccccc23)CC1,i,i,i,i,-6.1*,nt,nt,nt,nt,-206%*,i,-43%*,63%*,54%*,i
O=C(c1ccc(F)cc1)N1CCN(c2cc(N3CCCCC3)c(F)cc2[N+](=O)[O-])CC1,i,i,i,nt,-10*,i,i,i,i,nt,nt,nt,nt,i,i
Cc1[nH]c2ccccc2c1C(c1ccncc1)N1CCN(c2ccccc2F)CC1 (stereo unspecified),i,i,i,i,i,nt,nt,nt,nt,nt,nt,nt,nt,nt,nt
Nc1c2c(nc3ccccc13)CSCC2,i,i,i,i,-7.2*,13%*,-30%*,i,-482%*,nt,nt,nt,nt,55%*,i
CCCCS(=O)(=O)N1CCCC(C(=O)Nc2ccc3c(c2)CCC3)C1 (stereo unspecified),i,i,i,i,i,nt,nt,nt,nt,nt,nt,nt,nt,nt,nt
COCCCN(CC(=O)NCc1ccccc1)S(=O)(=O)c1ccc(C)cc1,i,i,i,i,-6.3*,nt,nt,nt,nt,i,i,i,i,i,i
O=C(Nc1ccccc1Oc1cccnc1)C1CCCN(Cc2ccc(F)cc2)C1 (stereo unspecified),i,i,i,-6*,-6.4*,nt,nt,nt,nt,176%*,i,31%*,46%*,i,nt
Oc1ccccc1N=Cc1c(O)ccc2ccccc12,i,i,i,i,-5.3*,nt,nt,nt,nt,i,i,38%*,i,i,nt
O=C(CN1CCCCC1)Nc1ccc(N2CCCCCC2)cc1,i,i,i,i,-6.6*,nt,nt,nt,nt,i,i,i,36%*,54%*,i
N/C(Cc1cccc2ccccc12)=N\OC(=O)Cc1cccs1,i,i,i,i,i,nt,nt,nt,nt,nt,nt,nt,nt,nt,nt
COCCn1c(CN2CCN(C(c3ccccc3)c3ccccc3)CC2)nc2c1c(=O)n(C)c(=O)n2C,i,i,i,i,i,nt,nt,nt,nt,nt,nt,nt,nt,nt,nt
O=S(=O)(NC1CCCCC1N1CCN(c2ccc(F)cc2)CC1)c1ccccc1 (stereo unspecified),i,i,i,i,i,nt,nt,nt,nt,nt,nt,nt,nt,nt,nt
N#Cc1ccc(NC(=O)Nc2ccc(Cl)cc2)cc1,i,i,i,i,i,nt,nt,nt,nt,nt,nt,nt,nt,nt,nt
CC1CCCN(S(=O)(=O)c2ccc(NC(=O)CNC3CCCC3)cc2)C1 (stereo unspecified),i,i,i,i,-6.7*,54%*,i,i,3.2%*,nt,nt,nt,nt,i,i
CCN(CC)CCn1c(=N)n(CCOc2ccccc2)c2ccccc21,i,i,i,i,-12*,52%*,15%*,272%*,6.5%*,nt,nt,nt,nt,i,i
CCOCCN1CCN(C2c3ccccc3CSc3ccccc32)CC1 (stereo unspecified),i,i,i,i,-8.3*,72%*,18%*,i,9.5%*,nt,nt,nt,nt,i,nt
COc1cc2c(cc1OC)C(C)N(S(=O)(=O)c1ccc(C)cc1)CC2 (stereo unspecified),i,i,i,i,-6.9*,i,-0.1%*,i,1.0%*,nt,nt,nt,nt,i,nt
O=C(N/N=C/c1cc(Br)cc(Br)c1O)c1cccc(S(=O)(=O)N2CCOCC2)c1,i,i,i,i,-5.7*,nt,nt,nt,nt,i,i,26%*,i,i,i
CN1CCN(c2ccc(S(=O)(=O)N3CCCCC3)cc2NC(=O)c2ccc(F)cc2F)CC1,i,i,16*,i,-9*,70%*,i,278%*,0.3%*,nt,nt,nt,nt,i,i
OCCNc1nc(-c2ccccc2)nc2ccccc12,i,i,i,i,i,nt,nt,nt,nt,nt,nt,nt,nt,nt,nt

# Screens: PubChem, Johns Hopkins Ion Channel Center
